Test results as given in publication PMC4176526 (Bioorganic & medicinal chemistry letters, 2014).

Target: Myc-tagged Akt1 (Homo sapiens, UniProt P31749)
Format: biochemical
Settings: at 5 µM, immunoblot
In short: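 HEK293 cells transfected with Myc-tagged Akt1; the kinase was immunoprecipitated with anti-Myc antibody. The immobilized enzyme was incubated with a GSK3β fusion protein substrate, with or without test compound. Phospho-GSK3β was detected by immunoblot, and an approximate IC50 was estimated from the blots.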

Sequence of Myc-tagged Akt1 (P31749 whole entry): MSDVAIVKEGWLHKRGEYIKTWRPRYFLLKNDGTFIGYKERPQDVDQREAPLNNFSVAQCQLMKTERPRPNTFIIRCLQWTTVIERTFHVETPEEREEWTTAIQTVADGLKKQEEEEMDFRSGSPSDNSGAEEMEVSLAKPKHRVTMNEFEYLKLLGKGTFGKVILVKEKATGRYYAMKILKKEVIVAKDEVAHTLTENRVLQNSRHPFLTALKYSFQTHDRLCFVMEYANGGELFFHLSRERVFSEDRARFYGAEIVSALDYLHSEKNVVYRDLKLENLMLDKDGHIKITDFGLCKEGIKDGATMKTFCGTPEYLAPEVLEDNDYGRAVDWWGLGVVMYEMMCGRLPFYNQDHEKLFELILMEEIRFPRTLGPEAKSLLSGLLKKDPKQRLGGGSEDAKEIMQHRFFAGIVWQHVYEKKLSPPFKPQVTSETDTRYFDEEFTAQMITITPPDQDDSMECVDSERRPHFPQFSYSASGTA

Q: `NC1(c2ccc(-c3nc4ccn5c(=O)[nH]nc5c4cc3-c3ccccc3)cc2)CCC1` [MK2206] was tested. Which “phosphorylation of GSK3β” value did it give?
A: The value was “completely blocks”.
